Biological target: T1, Trypanothione reductase (Trypanosoma cruzi, UniProt P28593)
Assay: The mixed type inhibitory activity against trypanothione reductase was evaluated from Lineweaver Burk plots
Conditions: not given

T1 sequence (P28593 whole entry): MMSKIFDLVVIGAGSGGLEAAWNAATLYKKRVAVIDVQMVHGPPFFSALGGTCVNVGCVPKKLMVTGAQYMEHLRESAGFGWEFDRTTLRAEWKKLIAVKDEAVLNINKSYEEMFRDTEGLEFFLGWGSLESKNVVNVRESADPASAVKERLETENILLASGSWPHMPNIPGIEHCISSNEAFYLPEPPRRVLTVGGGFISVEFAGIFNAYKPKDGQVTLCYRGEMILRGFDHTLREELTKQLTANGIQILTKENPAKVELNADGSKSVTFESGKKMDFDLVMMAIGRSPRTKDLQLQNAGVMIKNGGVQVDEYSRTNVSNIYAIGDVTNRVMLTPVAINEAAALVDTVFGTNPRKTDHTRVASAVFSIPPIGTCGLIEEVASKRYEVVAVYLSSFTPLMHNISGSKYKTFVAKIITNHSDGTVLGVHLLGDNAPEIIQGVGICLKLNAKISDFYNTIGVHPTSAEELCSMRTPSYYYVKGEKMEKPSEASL

Row | Compound | Ki
1 | CCN(CC)CCCCSc1c2ccc(Cl)cc2nc2ccc(OC)cc12 | 67 µM
2 | CCN(CC)CCSc1c2ccc(Cl)cc2nc2ccc(OC)cc12 | 37 µM

Biological target: T1, Trypanothione reductase
Assay: The mixed type inhibitory activity against trypanothione reductase was evaluated from Lineweaver Burk plots and Cornish-Bowdwn plots.
Conditions: not given

Row | Compound | Ki
3 | CCN(CC)CCCCSc1c2ccc(Cl)cc2nc2ccc(OC)cc12 | 21 µM
4 | CCN(CC)CCSc1c2ccc(Cl)cc2nc2ccc(OC)cc12 | 83 µM

Biological target: T1, Trypanothione reductase
Assay: The competitive inhibitory activity against trypanothione reductase was evaluated from Lineweaver Burk plots
Conditions: read-out: Ki app
Procedure, shortened: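 Recombinant T. cruzi TR purified from E. coli SG5, 7–10 mU per assay, at 25 °C in 40 mM Hepes, 1 mM EDTA, pH 7.5 with 100 µM NADPH. TS2 varied without inhibitor and at two inhibitor levels. Each point was measured at least twice. Apparent Ki is the mean of Ki,slope values from Lineweaver–Burk plots at each [I].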

Row | Compound | Ki
5 | Nc1c2ccccc2nc2cc(Cl)ccc12 | 43 µM
6 | CCN(CC)CCCC(C)Nc1c2ccccc2nc2ccc(OC)cc12 (centres undefined) | 27 µM
7 | Nc1c2c(nc3cc(Cl)ccc13)CCCC2 | 80 µM
8 | Nc1c2ccccc2nc2ccccc12 [AMINACRINE] | 38 µM
9 | Nc1c2c(nc3ccccc13)CCCC2 [TACRINE] | 140 µM

The next lines start with the values.

Row | Ki | Compound
10 | 19 µM | CCN(CC)CCCC(C)Nc1c2ccc(Cl)cc2nc2ccc(OC)cc12 (centres undefined) [QUINACRINE]
11 | 11 µM | CCN(CC)CCCCC(C)Nc1c2ccccc2nc2cc(Cl)ccc12 (centres undefined)
12 | 10 µM | CCN(CC)CCCC(C)Nc1c2ccccc2nc2cc(Cl)ccc12 (centres undefined)
13 | 7 µM | COc1ccc2nc3cc(Cl)ccc3c(N)c2c1
14 | 5.5 µM | CCN(CC)CCCCC(C)Nc1c2ccc(Cl)cc2nc2ccc(OC)cc12 (centres undefined)

Reference: ChEMBL document CHEMBL1132554, “Inhibition of Trypanosoma cruzi trypanothione reductase by acridines: kinetic studies and structure-activity relationships” (J Med Chem, 1999)
